Data set [1] relates to Hepatitis C virus. The experiment in a line: Antiviral activity against Hepatitis C virus genotype 1a infected in human Huh cells assessed as inhibition of viral replication by RT-PCR-based replicon assay. In kind it is functional, cell-based, Hepacivirus hominis. As to conditions: subtype 1a. The gist of the method: (§1)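 HCV replicon EC50 determined in duplicate, using either a GT1b luciferase reporter read-out or RT-PCR quantification of replicon RNA.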
(In antiviral work, replicon cells carry a viral genome segment that copies itself.)

A short description of data set [2]: Half life in human liver microsomes at 2 uM. In kind it is ADME. The gist of the method:
(§2)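 Stability in liver microsomes with 2 µM initial compound concentration; half-life recorded.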

Data set [3] is described as follows: Inhibition of Hepatitis C virus genotype 1b C-terminal truncated NS5B RNA dependent RNA polymerase delta21 expressed in Escherichia coli by scintillation proximity assay. Set-up: species or system Hepatitis C virus subtype 1b. The gist of the method: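 Biochemical polymerase inhibition using a C-terminally truncated GT1b NS5BΔ21 construct. Values are the mean of duplicate measurements (n ≥ 2).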
(In general: In a scintillation proximity assay essentially only radioactivity close to the scintillant gives light.)

A short description of data set [4]: Plasma concentration in rat at 4 mg/kg, po as cassette dosing measured at 1 hr post dose. In kind it is ADME, organism-based. Set-up: dose 4 mg/kg, route oral. In outline:
(§3)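 Cassette dosing: a mixture of 4 compounds, each at 4 mg/kg, given orally to 2 fasted rats in 0.5% methylcellulose, 0.3% Tween-80 and 1% NMP. Plasma sampled at 1 and 2 h. Liver/plasma ratio determined at 2 h.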

The test system of data set [5] is Hepatitis C virus. In words: Antiviral activity against Hepatitis C virus genotype 1b infected in human Huh cells assessed as inhibition of viral replication by luciferase reporter assay. In kind it is functional, cell-based, Hepacivirus hominis. In outline:
as §1
Background: Reporter assays use an easily measured gene product as a stand-in for the process of interest.

A short description of data set [6]: Permeability from apical to basolateral side of human Caco2 cells. In kind it is ADME, cell-based. Conditions: Caco-2, read-out: permeability. The gist of the method:
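Caco-2 permeability measured in the apical-to-basolateral direction, reported in cm/s.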

Data set [7] can be described thus: Plasma concentration in rat at 4 mg/kg, po as cassette dosing measured at 2 hrs post dose. Also on record: dose 4 mg/kg, route oral. In kind it is ADME, organism-based. In outline:
as §3

Data set [8] can be described thus: Cytotoxicity against human HuH7 cells assessed as reduction in cell viability by MTT assay. In kind it is cell-based. Conditions: Huh-7 cells, read-out: TC50 (the source's name). The gist of the method: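 Cytotoxicity (TC50) measured by MTT read-out in the Huh-7 cell line.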
Data set [9] in a line: Half life in rat liver microsomes at 2 uM. In kind it is ADME. The gist of the method: as §2
For data set [10], the system named is Salmonella typhimurium. In words: Mutagenic activity in Salmonella typhimurium at 315 to 5000 ug/plate by Ames test in presence of S9 fraction. As to conditions: salmonella enterica subsp. enterica serovar typhimurium. In kind it is toxicity, organism-based. The gist of the method: (§4)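 Ames test on the free carboxylic acid forms using multiple strains and strain TA100 of Salmonella typhimurium, at 315–5000 µg per plate, run with and without S9 metabolic activation.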

Data set [11] concerns Salmonella typhimurium. The experiment in a line: Mutagenic activity in Salmonella typhimurium at 315 to 5000 ug/plate by Ames test in absence of S9 fraction. In kind it is toxicity, organism-based. As to conditions: salmonella enterica subsp. enterica serovar typhimurium. The gist of the method:
as §4

Data set [12] can be described thus: Lipophilicity, log D of the compound at pH 7.4. In kind it is physicochemical. As to conditions: buffer.
A short description of data set [13]: Ratio of drug up take in liver to plasma of rat at 4 mg/kg, po as cassette dosing measured at 2 hrs post dose. Set-up: dose 4 mg/kg, route oral. In kind it is ADME, organism-based. The gist of the method: as §3

Bounds are passed on as bounds.

One may read the EC50 as the concentration needed to bring the measured effect to its halfway point. By half-life is commonly meant how long it takes for the measured level to halve. Low readings indicate rapid decline, high ones slow decline. Usually IC50 stands for the point on the concentration scale where inhibition reaches its midpoint. In the case of `CCOc1nc(NC(=O)C2(NC(=O)c3ccc4c(C5CCCC5)c(-c5ncc(Cl)cn5)n(C)c4c3)CCC2)ncc1/C=C/C(=O)O`, the EC50 with Hepatitis C virus [1] worked out at 89 nM; in the data set on Hepatitis C virus [5] it was 40 nM. The half-life at 2 µM was 239 min in [2] and above 300 min in [9]. For the same compound, inhibition in [3] was half-maximal at 63 nM (IC50). Further, the concentration at 1 h in data set [4] was found to be 100 nM. Besides, in [6], the Papp A→B turned out to be 4.3 ×10⁻⁶ cm/s. In data set [7], this compound showed a concentration at 2 h of 30 nM. For the same compound, the CC50 in data set [8] is above 10 µM.

As for `CCOc1nc(N)cnc1/C=C/C(=O)O`, the Activity entry in the data set on Salmonella typhimurium [10] and with Salmonella typhimurium [11] was “Non-toxic” throughout.

A word on the logD: it is lipophilicity at a set pH, counting ionised and neutral species. A word on the Kp: it is the ratio of the level in a tissue or fluid to that in plasma or blood. With `CCOc1cc(NC(=O)C2(NC(=O)c3ccc4c(C5CCCC5)c(-c5ncc(Cl)cn5)n(C)c4c3)CCC2)cnc1/C=C/C(=O)O`, the half-life at 2 µM amounted to 275 min in [2] and 143 min in [9]. In [3], this compound had an IC50 of 110 nM. For the same compound, in [4], the concentration at 1 h stood at 400 nM. The log distribution coefficient (logD) in [12] worked out at 3.9. For the same compound, the EC50 in the data set with Hepatitis C virus [5] amounted to 20 nM. The Papp A→B in data set [6] was determined as 7.5 ×10⁻⁶ cm/s. The concentration at 2 h in data set [7] came out at 100 nM. The CC50 in data set [8] is above 10 µM. For the same compound, in data set [13], the Kp at 2 h is 5.

With `CCOc1nc(N)ccc1/C=C/C(=O)O`, the Activity entry in the data set on Salmonella typhimurium [10] and in the data set with Salmonella typhimurium [11] was “Non-toxic” in each case.

(Values after ChEMBL document CHEMBL3400098, “Aza follow-ups to BI 207524, a thumb pocket 1 HCV NS5B polymerase inhibitor. Part 1: Mitigating the genotoxic liability of an aniline metabolite” (Bioorg Med Chem Lett, 2015).)
